Assay results taken from ChEMBL document CHEMBL1132716, “Agonist selectivity of mGluR1 and mGluR2 metabotropic receptors: a different environment but similar recognition of an extended glutamate conformation” (J Med Chem, 1999).
Calls of active or inactive are those of the source. No cut-off for these calls is given here.

Tests used:
[1] = molecular target: Metabotropic glutamate receptor 1 (Rattus norvegicus) (UniProt P23385); test: Ratio between EC50 of compound and glutamate measured against metabotropic glutamate receptor 1; format: functional
Sequence of Metabotropic glutamate receptor 1 (Rattus norvegicus) (P23385 19-1199 limits assumed): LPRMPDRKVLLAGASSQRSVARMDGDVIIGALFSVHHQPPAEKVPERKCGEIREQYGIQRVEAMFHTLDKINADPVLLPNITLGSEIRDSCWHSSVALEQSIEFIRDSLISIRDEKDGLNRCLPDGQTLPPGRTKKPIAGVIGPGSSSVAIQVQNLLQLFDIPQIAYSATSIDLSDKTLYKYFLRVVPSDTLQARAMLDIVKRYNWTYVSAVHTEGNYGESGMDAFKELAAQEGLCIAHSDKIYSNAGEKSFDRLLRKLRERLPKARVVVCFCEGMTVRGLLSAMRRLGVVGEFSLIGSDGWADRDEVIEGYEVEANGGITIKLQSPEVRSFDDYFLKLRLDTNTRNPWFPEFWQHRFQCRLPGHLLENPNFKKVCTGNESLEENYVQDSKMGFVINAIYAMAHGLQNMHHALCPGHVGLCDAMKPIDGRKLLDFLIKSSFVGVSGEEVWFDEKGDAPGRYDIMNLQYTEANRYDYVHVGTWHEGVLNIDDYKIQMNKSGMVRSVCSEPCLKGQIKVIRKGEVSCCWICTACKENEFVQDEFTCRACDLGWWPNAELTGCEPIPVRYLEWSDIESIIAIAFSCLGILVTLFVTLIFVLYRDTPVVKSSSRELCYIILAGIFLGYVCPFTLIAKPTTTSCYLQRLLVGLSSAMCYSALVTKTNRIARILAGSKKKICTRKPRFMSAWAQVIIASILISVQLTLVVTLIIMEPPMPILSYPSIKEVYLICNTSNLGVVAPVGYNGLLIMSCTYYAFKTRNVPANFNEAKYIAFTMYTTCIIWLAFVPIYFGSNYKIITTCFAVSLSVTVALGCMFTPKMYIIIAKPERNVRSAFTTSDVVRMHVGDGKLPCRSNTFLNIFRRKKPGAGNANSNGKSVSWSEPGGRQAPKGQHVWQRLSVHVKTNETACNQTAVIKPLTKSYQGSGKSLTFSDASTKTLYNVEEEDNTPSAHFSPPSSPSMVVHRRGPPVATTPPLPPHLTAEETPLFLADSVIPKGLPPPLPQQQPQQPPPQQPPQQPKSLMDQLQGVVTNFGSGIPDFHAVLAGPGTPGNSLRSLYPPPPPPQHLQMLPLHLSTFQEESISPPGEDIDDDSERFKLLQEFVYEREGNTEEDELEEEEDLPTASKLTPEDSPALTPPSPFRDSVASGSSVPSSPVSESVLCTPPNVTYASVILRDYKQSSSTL
Summary of the method: (§1)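 mGluR1a (rat, transient in LLC-PK1 or HEK 293 cells) inositol phosphate formation; EC50 from Hill fits of at least eight-point curves over 3 log units, expressed as ratio of compound EC50 to glutamate EC50 measured in the same assay.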

[2] = molecular target: Metabotropic glutamate receptor 2 (Rattus norvegicus) (UniProt P31421); test: Ratio between EC50 of compound and glutamate measured against Metabotropic glutamate receptor 2; format: functional
Sequence of Metabotropic glutamate receptor 2 (Rattus norvegicus) (P31421 19-872 limits assumed): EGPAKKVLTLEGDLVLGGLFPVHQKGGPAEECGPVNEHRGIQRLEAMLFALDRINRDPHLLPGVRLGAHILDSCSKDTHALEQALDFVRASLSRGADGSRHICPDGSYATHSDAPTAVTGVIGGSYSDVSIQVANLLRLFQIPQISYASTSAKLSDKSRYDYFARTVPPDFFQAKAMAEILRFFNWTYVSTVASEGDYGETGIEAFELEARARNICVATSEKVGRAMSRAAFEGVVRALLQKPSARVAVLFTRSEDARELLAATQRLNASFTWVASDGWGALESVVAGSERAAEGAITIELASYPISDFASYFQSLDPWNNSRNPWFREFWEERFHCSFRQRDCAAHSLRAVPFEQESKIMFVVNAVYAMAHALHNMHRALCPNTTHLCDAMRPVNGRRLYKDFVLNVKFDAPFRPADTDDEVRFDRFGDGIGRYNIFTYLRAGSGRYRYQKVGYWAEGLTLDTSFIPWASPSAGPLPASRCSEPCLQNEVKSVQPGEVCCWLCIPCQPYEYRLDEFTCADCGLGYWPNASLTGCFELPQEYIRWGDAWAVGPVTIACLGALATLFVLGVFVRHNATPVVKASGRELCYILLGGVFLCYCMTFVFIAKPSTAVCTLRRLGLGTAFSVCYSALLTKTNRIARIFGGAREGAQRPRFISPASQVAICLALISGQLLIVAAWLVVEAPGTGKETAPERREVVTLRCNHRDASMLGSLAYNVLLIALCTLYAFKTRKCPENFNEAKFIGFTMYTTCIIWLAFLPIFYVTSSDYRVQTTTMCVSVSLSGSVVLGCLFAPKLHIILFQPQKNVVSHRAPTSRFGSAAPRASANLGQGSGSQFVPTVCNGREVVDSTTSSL
Summary of the method: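 mGluR2 (rat, transient in HEK 293 cells with co-expressed Gqi9 chimera) inositol phosphate formation; EC50 from Hill fits of at least eight concentrations over 3 orders of magnitude, reported as ratio to the glutamate EC50 determined under the same conditions.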

[3] = molecular target: T1, Metabotropic glutamate receptor 1 (Rattus norvegicus, UniProt P23385); test: Inhibitory activity against Metabotropic glutamate receptor 1 in the rat LLC-PK1/HEK 293 cells.; No effect; format: cell-based; settings: hek293
T1 sequence (P23385 whole entry): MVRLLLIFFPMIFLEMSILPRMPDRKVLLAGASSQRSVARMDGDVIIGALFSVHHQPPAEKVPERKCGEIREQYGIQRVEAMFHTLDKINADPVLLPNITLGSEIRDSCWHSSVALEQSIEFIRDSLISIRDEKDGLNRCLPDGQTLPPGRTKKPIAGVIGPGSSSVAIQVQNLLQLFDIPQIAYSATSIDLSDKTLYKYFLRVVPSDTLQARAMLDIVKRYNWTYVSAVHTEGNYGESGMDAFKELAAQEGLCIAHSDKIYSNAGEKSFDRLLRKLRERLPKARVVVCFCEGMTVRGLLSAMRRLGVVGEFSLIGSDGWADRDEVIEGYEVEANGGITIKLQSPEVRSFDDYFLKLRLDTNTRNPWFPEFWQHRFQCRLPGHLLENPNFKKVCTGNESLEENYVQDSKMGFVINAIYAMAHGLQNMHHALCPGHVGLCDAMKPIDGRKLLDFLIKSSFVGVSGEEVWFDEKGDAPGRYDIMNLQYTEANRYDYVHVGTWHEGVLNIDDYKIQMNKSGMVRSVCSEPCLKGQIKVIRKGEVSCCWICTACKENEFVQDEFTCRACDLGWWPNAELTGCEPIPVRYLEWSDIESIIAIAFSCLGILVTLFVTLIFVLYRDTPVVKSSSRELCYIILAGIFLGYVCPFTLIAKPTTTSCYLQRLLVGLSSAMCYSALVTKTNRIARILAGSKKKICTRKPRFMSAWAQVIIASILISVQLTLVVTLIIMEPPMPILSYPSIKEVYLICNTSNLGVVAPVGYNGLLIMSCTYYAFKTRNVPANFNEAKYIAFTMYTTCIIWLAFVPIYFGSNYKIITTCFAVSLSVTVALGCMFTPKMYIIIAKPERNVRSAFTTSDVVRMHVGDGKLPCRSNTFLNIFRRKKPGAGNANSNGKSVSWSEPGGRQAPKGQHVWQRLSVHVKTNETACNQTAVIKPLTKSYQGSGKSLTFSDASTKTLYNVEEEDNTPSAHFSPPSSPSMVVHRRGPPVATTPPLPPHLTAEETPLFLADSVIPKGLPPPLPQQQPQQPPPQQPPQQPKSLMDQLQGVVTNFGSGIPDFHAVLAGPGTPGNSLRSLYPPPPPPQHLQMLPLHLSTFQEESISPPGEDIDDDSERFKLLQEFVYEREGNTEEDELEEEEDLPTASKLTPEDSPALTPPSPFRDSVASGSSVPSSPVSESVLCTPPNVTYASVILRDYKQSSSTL
Summary of the method: (§2)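 Rat mGluR1a transiently expressed in LLC-PK1 or HEK 293 cells; receptor activity read as agonist-induced inositol phosphate formation. At least eight agonist concentrations spanning 3 orders of magnitude gave full dose-response curves, fitted to a Hill equation for maximal effect, EC50 (or IC50) and Hill coefficient.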

[4] = molecular target: Metabotropic glutamate receptor 2 (Rattus norvegicus, UniProt P31421); test: Inhibitory activity against Metabotropic glutamate receptor 2 in the rat HEK 293 cells.; format: cell-based, HEK293
Sequence of Metabotropic glutamate receptor 2 (Rattus norvegicus, UniProt P31421) (P31421 whole entry): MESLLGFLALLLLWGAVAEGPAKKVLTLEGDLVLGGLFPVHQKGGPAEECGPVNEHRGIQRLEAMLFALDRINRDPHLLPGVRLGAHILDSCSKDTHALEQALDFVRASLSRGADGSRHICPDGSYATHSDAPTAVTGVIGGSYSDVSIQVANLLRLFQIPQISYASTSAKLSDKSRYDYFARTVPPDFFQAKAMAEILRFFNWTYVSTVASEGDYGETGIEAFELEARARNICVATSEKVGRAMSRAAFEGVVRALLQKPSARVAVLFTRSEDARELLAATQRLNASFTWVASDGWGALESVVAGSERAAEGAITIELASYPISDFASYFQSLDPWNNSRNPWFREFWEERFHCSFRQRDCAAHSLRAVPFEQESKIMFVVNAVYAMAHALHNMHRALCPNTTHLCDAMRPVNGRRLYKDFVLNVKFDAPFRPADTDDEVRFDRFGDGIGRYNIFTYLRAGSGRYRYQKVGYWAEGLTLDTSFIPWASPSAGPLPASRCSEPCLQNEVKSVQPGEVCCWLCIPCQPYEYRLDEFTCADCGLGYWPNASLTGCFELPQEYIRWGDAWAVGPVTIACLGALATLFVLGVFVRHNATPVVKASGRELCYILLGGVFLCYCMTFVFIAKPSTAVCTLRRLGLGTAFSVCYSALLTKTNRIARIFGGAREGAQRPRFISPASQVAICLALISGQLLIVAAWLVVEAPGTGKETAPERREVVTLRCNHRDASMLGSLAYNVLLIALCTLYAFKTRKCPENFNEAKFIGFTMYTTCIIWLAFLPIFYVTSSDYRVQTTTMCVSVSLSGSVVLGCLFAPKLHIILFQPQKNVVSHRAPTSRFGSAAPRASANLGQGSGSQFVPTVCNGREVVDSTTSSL
Summary of the method: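 Rat mGluR2 transiently expressed in HEK 293 cells, cotransfected with chimeric G-protein Gqi9 so the receptor couples to PLC; activity read as agonist-induced inositol phosphate formation. At least eight concentrations over 3 orders of magnitude gave full dose-response curves, Hill-equation fit giving maximal effect, EC50 (or IC50) and Hill coefficient.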

[5] = molecular target: Metabotropic glutamate receptor 1 (Rattus norvegicus) (UniProt P23385); test: Ratio between the measured EC50 and the glutamate EC50 measured against Metabotropic glutamate receptor 1; No effect; format: functional; summary of the method: as §1
[6] = molecular target: Metabotropic glutamate receptor 2 (Homo sapiens, UniProt Q14416); test: Inhibitory activity against human Metabotropic glutamate receptor 2
Sequence of Metabotropic glutamate receptor 2 (Homo sapiens, UniProt Q14416) (Q14416 whole entry): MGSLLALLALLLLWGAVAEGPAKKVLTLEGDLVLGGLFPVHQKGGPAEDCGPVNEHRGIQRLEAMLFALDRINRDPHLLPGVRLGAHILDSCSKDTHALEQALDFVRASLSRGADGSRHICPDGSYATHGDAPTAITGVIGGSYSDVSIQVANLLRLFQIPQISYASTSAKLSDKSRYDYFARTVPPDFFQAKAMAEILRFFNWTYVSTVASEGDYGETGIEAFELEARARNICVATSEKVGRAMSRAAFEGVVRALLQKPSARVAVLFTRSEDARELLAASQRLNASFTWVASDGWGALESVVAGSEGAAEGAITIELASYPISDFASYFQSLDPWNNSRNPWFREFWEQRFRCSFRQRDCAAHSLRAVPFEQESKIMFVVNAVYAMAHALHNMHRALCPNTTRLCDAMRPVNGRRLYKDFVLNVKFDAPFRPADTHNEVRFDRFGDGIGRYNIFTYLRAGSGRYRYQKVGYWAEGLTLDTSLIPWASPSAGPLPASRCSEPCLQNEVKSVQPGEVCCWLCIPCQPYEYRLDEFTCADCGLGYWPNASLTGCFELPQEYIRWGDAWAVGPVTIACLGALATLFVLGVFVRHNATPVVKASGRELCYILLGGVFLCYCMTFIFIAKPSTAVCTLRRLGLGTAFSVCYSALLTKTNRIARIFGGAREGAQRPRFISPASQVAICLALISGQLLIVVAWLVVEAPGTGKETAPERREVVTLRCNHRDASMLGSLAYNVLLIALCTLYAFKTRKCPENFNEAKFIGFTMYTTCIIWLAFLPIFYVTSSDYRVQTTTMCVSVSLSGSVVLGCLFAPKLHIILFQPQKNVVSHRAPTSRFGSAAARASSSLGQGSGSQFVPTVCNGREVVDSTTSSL

[7] = molecular target: T1, Metabotropic glutamate receptor 1; test: Inhibitory activity against Metabotropic glutamate receptor 1 in the rat LLC-PK1/HEK 293 cells.; format: cell-based, HEK293; summary of the method: as §2
[8] = molecular target: T1, Metabotropic glutamate receptor 1; test: Inhibitory activity against Metabotropic glutamate receptor 1 in the rat LLC-PK1/HEK 293 cells; format: cell-based, HEK293; summary of the method: as §2

Compound: C=C(CC(N)C(=O)O)C(=O)O (racemic)
- EC50 ratio [1]: 1.1
- EC50 ratio [2]: 0.4

Compound: N[C@@H](CC(C(=O)O)C(=O)O)C(=O)O
- IC50 [3]: Not Active
- IC50 [4]: 102 µM
- EC50 ratio [5]: inactive

Compound: C[C@@H](CC(=O)O)[C@H](N)C(=O)O
- EC50 ratio [1]: 13
- EC50 ratio [2]: 80

Compound: C=C(C[C@@H](N)C(=O)O)C(=O)O
- EC50 ratio [1]: 14

Compound: N[C@@H](C[C@H](CCCC(c1ccccc1)c1ccccc1)C(=O)O)C(=O)O
- IC50 [3]: Not Active
- IC50 [6]: 0.4 µM

Compound: N[C@H](C(=O)O)C1[C@@H](C(=O)O)[C@@H]1C(=O)O (stereo partly specified)
- EC50 ratio [2]: 0.03
- IC50 [7]: 389 µM

Compound: C=C(C[C@H](N)C(=O)O)C(=O)O
- EC50 ratio [1]: 0.7

Compound: N[C@H](C(=O)O)c1cc(O)no1
- EC50 ratio [1]: 0.91
- EC50 ratio [2]: 25

Compound: N[C@]1(C(=O)O)C[C@H](C(=O)O)[C@H](C(=O)O)C1
- IC50 [4]: 88 µM
- EC50 ratio [5]: inactive
- IC50 [7]: 115 µM

Compound: N[C@]1(C(=O)O)CC[C@H](C(=O)O)C1
- EC50 ratio [1]: 10
- EC50 ratio [2]: 10

Compound: NC1(C(=O)O)CC2CC1C2C(=O)O (stereo in doubt; 14)
- EC50 ratio [1]: 47
- EC50 ratio [2]: 131

Compound: CC(CC(N)C(=O)O)C(=O)O (racemic)
- EC50 ratio [1]: 0.65
- EC50 ratio [2]: 0.53

Compound: N[C@@H](Cn1oc(=O)[nH]c1=O)C(=O)O
- EC50 ratio [1]: 0.02
- EC50 ratio [2]: > 90

Compound: NC1(C(=O)O)CC2CCC1C2C(=O)O (stereo in doubt; 10)
- EC50 ratio [1]: > 80
- EC50 ratio [2]: > 80

Compound: C[C@@](N)(CCC(=O)O)C(=O)O
- EC50 ratio [1]: > 80

Compound: N[C@H](C(=O)O)[C@H]1C[C@@H]1C(=O)O
- EC50 ratio [1]: 5
- EC50 ratio [2]: 0.04

Compound: N[C@@]1(C(=O)O)CC[C@@H](C(=O)O)C1
- EC50 ratio [1]: 0.75
- EC50 ratio [2]: 1.6

Compound: N[C@H](C(=O)O)C12CC(C(=O)O)(C1)C2
- IC50 [4]: > 300 µM
- EC50 ratio [2]: > 60
- IC50 [7]: 25 µM

Compound: N[C@@]1(C(=O)O)CN[C@@H](C(=O)O)C1
- EC50 ratio [1]: > 80
- EC50 ratio [2]: 0.4

Compound: C[C@H](C[C@@H](N)C(=O)O)C(=O)O
- EC50 ratio [1]: 4.9
- EC50 ratio [2]: 1.1

Compound: N[C@@H](CCC(=O)O)C(=O)O
- EC50 ratio [1]: 1
- EC50 ratio [2]: 1

Compound: N[C@H](C(=O)O)c1cccc(O)c1
- EC50 ratio [1]: 7.8
- EC50 ratio [2]: > 80

Compound: C[C@H](CC(=O)O)[C@H](N)C(=O)O
- EC50 ratio [1]: 23
- EC50 ratio [2]: 12

Compound: N[C@H](C(=O)O)[C@@H]1C[C@H]1C(=O)O
- EC50 ratio [1]: 20

Compound: N[C@H](C(=O)O)c1ccc(C(=O)O)c(O)c1
- EC50 ratio [2]: 4
- IC50 [8]: 40 µM

Compound: N[C@H](C(=O)O)c1cc(O)cc(O)c1
- EC50 ratio [1]: 0.53

Compound: NC1(C(=O)O)CC2CCC1C2C(=O)O (stereo in doubt; 8) [listing 1 of 2 here]
- EC50 ratio [2]: > 80

Compound: NC1(C(=O)O)CC2CC1C2C(=O)O (stereo in doubt; 12)
- EC50 ratio [1]: 0.32
- EC50 ratio [2]: 1.1

Compound: C[C@@](N)(C(=O)O)[C@H]1C[C@@H]1C(=O)O
- IC50 [4]: 77 µM
- EC50 ratio [5]: inactive

Compound: N[C@@]1(C(=O)O)CC[C@H](C(=O)O)C1
- EC50 ratio [1]: > 25
- EC50 ratio [2]: 1.2

Compound: N[C@@H](C[C@H](CC(c1ccccc1)c1ccccc1)C(=O)O)C(=O)O
- IC50 [3]: Not Active
- IC50 [6]: 3 µM

Compound: O=C(O)[C@H]1C[C@H](C(=O)O)N1
- EC50 ratio [1]: 15
- EC50 ratio [2]: > 80

Compound: N[C@@]1(C(=O)O)CC[C@H]2[C@H](C(=O)O)[C@H]21
- EC50 ratio [2]: 0.004
- IC50 [7]: 458 µM

Compound: C[C@](N)(CCC(=O)O)C(=O)O
- EC50 ratio [1]: > 80

Compound: C[C@H](C[C@H](N)C(=O)O)C(=O)O
- EC50 ratio [1]: 4.6
- EC50 ratio [2]: 23

Compound: CC(N)(CCC(=O)O)C(=O)O (racemic)
- EC50 ratio [2]: > 80

Compound: NC1(C(=O)O)CC2CC1C2C(=O)O (stereo in doubt; 13)
- EC50 ratio [1]: 25
- EC50 ratio [2]: 186

Compound: NC1(C(=O)O)CC2CCC1C2C(=O)O (stereo in doubt; 8) [listing 2 of 2 here]
- IC50 [7]: 300 µM

Compound: C[C@@H](C[C@H](N)C(=O)O)C(=O)O
- EC50 ratio [1]: 0.5
- EC50 ratio [2]: 0.3

Compound: NC1(C(=O)O)C2CCC1C(C(=O)O)C2 (stereo unspecified)
- IC50 [4]: > 1000 µM
- EC50 ratio [1]: > 80
- EC50 ratio [2]: > 80
- IC50 [7]: > 1000 µM
